Activity calls are given as the source filed them. No cut-off for these calls is given here.
Key:
Mus musculus [1] = assay: Agonist activity at NMDA receptor assessed as induction of violent convulsive behavior in intracerebroventricular dosed ddY mouse at 145 pmol; format: functional, organism-based
[2] = test system: AMPA-type glutamate receptor (Rattus norvegicus); assay: Displacement of [3H]AMPA from AMPA receptor in Sprague-Dawley rat brain membrane
Mus musculus [3] = assay: Agonist activity at NMDA receptor assessed as induction of convulsive behavior in intracerebroventricular dosed ddY mouse; format: functional
Procedure, shortened: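 Male ddY mice (15-20 g, 4-6 weeks old) received intracerebroventricular injections. More than three animals were used per dose. ED50 (pmol/mouse) was derived from dose-response curves.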

Glutamate NMDA receptor = assay: Displacement of [3H]CGP39653 from NMDA receptor in Sprague-Dawley rat brain membrane; format: cell membranes
Procedure, shortened: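 Synaptic membranes were prepared from Sprague-Dawley rats (200-220 g). The assay used 2 nM [3H]CGP39653 to label the NMDA site, incubated at 4 °C for 1 h in 5 mM Tris-HCl (pH 7.7). Inhibition of labelled-ligand binding gave the IC50.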

Mus musculus [4] = assay: Induction of convulsive behavior in icv dosed ddY mouse assessed as hyperactivie and stereotypical behaviors at 33 pmol; format: functional, organism-based
[5] = test system: Kainate-type glutamate receptor (Rattus norvegicus); assay: Displacement of [3H]kanic acid from kainate receptor in Sprague-Dawley rat brain membrane

| Compound | Activity (Mus musculus [1]) | Activity [2] | Activity (Mus musculus [3]) | ED50 (Mus musculus [3]) [pmol] | IC50 (Glutamate NMDA receptor) [nM] | Activity (Mus musculus [4]) | Activity [5] |
| --- | --- | --- | --- | --- | --- | --- | --- |
| O=C(O)[C@@H]1C[C@@H](OS(=O)(=O)O)[C@H](O)CN1 [CRIBRONIC ACID] | Active | inactive | Dose-dependent effect | 29 | 83 | Active | inactive |
| O=C(O)[C@@H]1C[C@@H](OS(=O)(=O)O)CCN1 |  | inactive | Dose-dependent effect | 20 | 214 |  | inactive |
